The kinetic solubility is solubility judged after dilution from a stock solution rather than from solid. As usually defined, the Kd is the free concentration of one partner at which half of the binding sites on the other are occupied at equilibrium, for simple one-to-one binding. A high value points to a looser complex. As usually defined, the IC50 is the point on the concentration scale where inhibition reaches its midpoint.

Calls of active or inactive are those of the source. The rule behind the calls is not given here. Where only a bound is given, the exact number is not on record here.

For data set [1], the system named is MDA-MB-231. As to the kind of experiment: Increase in caspase-3 activation in human MDA-MB-231 cells at 5 to 20 uM after 24 hrs by MSD assay. It counts as functional, cell-based.
A short description of data set [2]: Apparent solubility after 1 day by nephelometry-based method. It counts as physicochemical. In outline: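 DMSO stock at 10 mM prepared on day 1. Tested at 8 concentrations in triplicate. Assay run on day 1 and read on day 2.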
Data set [3] in a line: Stability in human plasma by LC/MS/MS analysis. The format is ADME, cell-free. To be noted: read-out: Stability. Put shortly: (§1)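 Incubation in human plasma at 37 °C for 15, 60 and 120 min. Quantitation by LC/MS/MS in MRM mode, with results expressed as percent remaining of initial concentration.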
Data set [4] relates to MDA-MB-231. As to the kind of experiment: Sensitization of 120 ng/mL TRAIL-induced apoptosis in human MDA-MB-231 cells assessed as combination index at 12 uM after 24 hrs by ATPlite assay. It counts as functional.
Data set [5] deals with Plasma. The experiment in a line: Stability in human plasma assessed as compound remaining by LC/MS/MS analysis. The format is ADME, cell-free. In outline:
as §1

Data set [6] concerns MDA-MB-231. As to the kind of experiment: Sensitization of 130 ng/mL TRAIL-induced apoptosis in human MDA-MB-231 cells assessed as combination index at 13 uM after 24 hrs by ATPlite assay. The format is functional.
For data set [7], the system named is MDA-MB-231. As to the kind of experiment: Sensitization of 100 ng/mLTRAIL-induced apoptosis in human MDA-MB-231 cells assessed as combination index at 10 uM after 24 hrs by ATPlite assay. It counts as functional.
For data set [8], the system named is MEF. As to the kind of experiment: Inhibition of wild type MEF proliferation assessed as cell viability at 5 to 45 uM after 24 hrs by ATPlite assay relative to control. The format is cell-based. As to conditions: mouse. Background: In ATP-based viability assays light output follows the ATP content of the culture.
Data set [9] has as its system MEF. The experiment in a line: Inhibition of XIAP knockout MEF proliferation assessed as cell viability after 24 hrs by ATPlite assay relative to control. As to conditions: Mus musculus. It counts as functional, cell-based.
Data set [10] has as its system MDA-MB-231. The experiment in a line: Sensitization of 90 ng/mL TRAIL-induced apoptosis in human MDA-MB-231 cells assessed as combination index at 9 uM after 24 hrs by ATPlite assay. The format is functional.
Data set [11] has as its system MDA-MB-231. The experiment in a line: Sensitization of 50 ng/mL TRAIL-induced apoptosis in human MDA-MB-231 cells assessed as combination index at 5 uM after 24 hrs by ATPlite assay. It counts as functional.
Data set [12] in a line: Permeability by PAMPA method. It counts as ADME. Background: In PAMPA a lipid-coated filter parts donor from acceptor wells.
Data set [13] in a line: Metabolic stability in liver microsomes assessed as half life after 30 mins by LC/MS/MS analysis in presence of NADPH. The format is ADME, Microsome. A general note: Microsomes from liver hold many membrane-bound enzymes, among them those of drug oxidation.
Data set [14] is described as follows: Metabolic stability in liver microsomes assessed as intrinsic clearance after 30 mins by LC/MS/MS analysis in presence of NADPH. It counts as ADME, Microsome. To be noted: 0.5 h.
For data set [15], the target named is E3 ubiquitin-protein ligase XIAP (Homo sapiens, UniProt P98170). The experiment in a line: Binding affinity to histidine6-tagged human XIAP Bir3 domain expressed in Escherichia coli BL21(DE3). Put shortly:
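Binding to 15N-labelled Bir3 was measured by 2D [15N,1H]-HSQC NMR titration at 300 K. Samples held 0.1 mM protein in 100 mM potassium phosphate pH 7.0 with 5% DMSO and 7% D2O. At least six ligand concentrations were used. Kd came from a non-linear least-squares fit of fractional shift change (p) against ligand concentration.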

Data set [16] concerns MDA-MB-231. As to the kind of experiment: cells. As to conditions: Homo sapiens, MDA-MB-231, 48 h.

E3 ubiquitin-protein ligase XIAP, sequence (P98170 whole entry, the tested form may be a part): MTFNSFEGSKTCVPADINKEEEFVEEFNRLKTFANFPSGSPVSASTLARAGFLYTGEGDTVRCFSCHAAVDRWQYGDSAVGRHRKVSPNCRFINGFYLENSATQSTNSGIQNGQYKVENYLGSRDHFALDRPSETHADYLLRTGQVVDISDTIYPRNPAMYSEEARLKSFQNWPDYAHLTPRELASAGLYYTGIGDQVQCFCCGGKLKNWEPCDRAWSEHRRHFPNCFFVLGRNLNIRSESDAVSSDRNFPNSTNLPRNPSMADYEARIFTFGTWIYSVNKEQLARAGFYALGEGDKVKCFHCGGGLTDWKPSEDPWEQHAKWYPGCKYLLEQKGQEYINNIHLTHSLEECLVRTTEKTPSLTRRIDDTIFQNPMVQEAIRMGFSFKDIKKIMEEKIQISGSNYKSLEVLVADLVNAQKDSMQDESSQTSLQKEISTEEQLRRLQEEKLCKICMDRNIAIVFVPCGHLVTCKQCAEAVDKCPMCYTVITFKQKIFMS

Regarding `CN[C@@H](C)C(=O)Nc1ccc(Oc2ccc(OC)cc2)c(C(=O)NCc2csc(-c3cccs3)n2)c1`, the result in data set [1] and in data set [9] was Active. For the same molecule, the kinetic solubility at 24 h in data set [2] is greater than 100 µg/mL. Further, the half-life was greater than 120 min in [3] and 14.5 min in [13]. The Activity in data set [4] is recorded as 0.27; in data set [6] it was 0.32; in [7], 0.41; in [8] it was “Toxic”; in data set [10], 0.4; in [11] it was 0.44. The Stability in data set [5] was 93.9%. This molecule also showed a permeability in data set [12] of 27%. Besides, in data set [14], the clearance was determined as 47.7 µL/min/mg.
As to `C[C@H](N)C(=O)Nc1ccc(Oc2ccccc2Cl)cc1`, the affinity in data set [15], expressed as Kd, was 200 µM.
In turn, `CC[C@H](C)[C@H](NC(=O)[C@@H]1CCCN1C(=O)[C@@H](NC(=O)[C@H](C)N)C(C)C)C(=O)O` yielded an IC50 in data set [16] greater than 50 µM.

These data come from ChEMBL document CHEMBL1152296, “Fragment-based design of small molecule X-linked inhibitor of apoptosis protein inhibitors” (J Med Chem, 2008).
